Here are results for 4 compounds from publication PMC6075728 (Bioconjugate chemistry, 2017).

Data set [1] concerns PC3 prostate tumor xenografts (EDB-FN). The data set is described as follows: Contrast enhanced T1-weighted MRI, PC3 tumor xenografts. Type of data set: in vivo, mouse (male athymic nude). The conditions noted are these: for tumor differentiation: CNR/enhancement in PC3 vs LNCaP tumors: PC3 compared with LNCaP tumors, during 30 min after injection; for signal/contrast enhancement: T1-weighted MRI, up to 30 min post-injection; for contrast-to-noise ratio (CNR), range: first 30 min post-injection, i.v. (ZD2-Gd(HP-DO3A) 0.1 mmol/kg), ZD2-Gd(HP-DO3A) vs ProHance P < 0.05 at all time points.

Data set [2] in a line: r1 relaxivity in PC3 tumor lysates. In kind it is physicochemical. The conditions noted are these: T1 mapping phantom.
The test system of data set [3] is LNCaP prostate tumor xenografts (EDB-FN). The data set is described as follows: Contrast enhanced T1-weighted MRI, LNCaP tumor xenografts. The conditions noted are these: for signal/contrast enhancement: T1-weighted MRI, up to 30 min post-injection; for contrast-to-noise ratio (CNR), range: first 30 min post-injection, i.v., 7T. Type of data set: in vivo, mouse (male athymic nude).

Data set [4] relates to other organs and normal tissues. The data set can be described thus: Contrast enhanced T1-weighted MRI, other organs and normal tissues. In kind it is in vivo, mouse (male athymic nude). The note with it: i.v.
Another data set concerns LNCaP tumors. The data set can be described thus: Quantitative T1 mapping, LNCaP tumors. In kind it is in vivo, mouse (male athymic nude). The note with it: 30 min after injection.
The next data set relates to PC3 tumors. The data set is described as follows: Quantitative T1 mapping, PC3 tumors. Type of data set: in vivo, mouse (male athymic nude). The note with it: 30 min after injection.
A short description of data set [5]: In vitro chelate stability / transmetallation in PBS with Cu2+, Ca2+, Zn2+. In kind it is physicochemical.
A short description of data set [6]: Gd biodistribution / tissue retention. The conditions noted are these: 1 week after injection, ICP-OES.
Data set [7] can be described thus: In vivo transmetallation and urinary excretion.
The nature of data set [8]: T1 relaxivity at 7T in PBS. Type of data set: physicochemical. The conditions noted are these: phantom, 3.12 - 50 μM. In outline:
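Multi-compartment phantom of the test compound in PBS at 50, 25, 12.5, 6.25 and 3.12 μM, imaged on a horizontal 7T scanner. T1 maps came from an accelerated multi-slice method combining a saturation-recovery Look-Locker sequence with spiral k-space sampling. r1 was taken from the slope of 1/T1 plotted against concentration.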

The target in a further data set is EDB protein (Homo sapiens, UniProt P02751). The data set is described as follows: SPR binding to immobilized EDB protein. The note with it: second (blue) trend line. Background: In SPR one partner is held on a chip, and binding of the other changes the refractive index at the surface.
Another data set deals with PC3 and LNCaP tumors. The conditions noted are these: after T1 mapping, about 30 min post-injection; n = 4.
Another data set has as its system non-cancerous tissue. The note with it: cited from earlier work.
A further data set deals with low-grade tumor. The conditions noted are these: cited from earlier work.
Data set [9] deals with EDB-FN in PC3 tumor sections. The data set can be described thus: Confocal fluorescence of PC3 tumor sections. Also on record: species or system mouse. The conditions noted are these: confocal microscopy.
The subject of data set [10] is high-grade human prostate tumor. The note with it: cited from earlier work.

“Also recorded” adds a separate entry of the source. Where a SMILES comes first, the peptide text is derived from it. Where no end group is shown, it is not given here. The star is where a group is joined. X1 = O=C(O)CN1CCN(CC(=O)O)CCN(CC(O)Cn2cc(CCCC(=O)*)nn2)CCN(CC(=O)O)CC1; PEG2 = NCCOCCOCCC(=O)O

Chain of EDB protein (P02751 1271-1359 limits assumed): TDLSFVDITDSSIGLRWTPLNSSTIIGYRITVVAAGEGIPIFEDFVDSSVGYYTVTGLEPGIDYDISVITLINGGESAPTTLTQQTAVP

Turning to `CC(O)CN1CCN(CC(=O)[O-])CCN(CC(=O)[O-])CCN(CC(=O)[O-])CC1.[Gd+3]` (centres unmarked) [ProHance, gadoteridol, reference compound], in data set [1], the “tumor differentiation: CNR/enhancement in PC3 vs LNCaP tumors” value (“tumor differentiation: CNR/enhancement” below) is “not significantly different”. The signal/contrast enhancement entry in [1] (PC3 tumors) and in [3] (LNCaP tumors) was “modest contrast enhancement” each time. The “contrast-to-noise ratio (CNR), range” value is 7~11 in data set [1] (PC3 tumors, 7T, n=5) and 7~10 in data set [3] (LNCaP tumors, n=5). The same compound displayed a r1 relaxivity in data set [2] of 3.17 mM⁻¹ s⁻¹. The “contrast enhancement in other organs and normal tissues” value in data set [4] is “did not produce significant contrast enhancement”.
Regarding `CC(C)[C@H](NC(=O)[C@@H](NC(=O)CCOCCOCCNC(=O)CCCc1cn(CC(O)CN2CCN(CC(=O)O)CCN(CC(=O)O)CCN(CC(=O)O)CC2)nn1)[C@@H](C)O)C(=O)N[C@@H](CCCNC(=N)N)C(=O)N[C@H](C(=O)N[C@@H](CO)C(=O)N[C@@H](C)C(=O)N[C@@H](CC(=O)O)C(=O)O)[C@@H](C)O` (some centres unmarked) [ZD2-Gd(HP-DO3A)] ({X1-PEG2}-TVRTSAD-OH; C-terminus assumed), the “tumor T1, post-contrast” value was found to be 2.54 ± 0.13 s with LNCaP tumors and 1.81 ± 0.07 s with PC3 tumors. The “change in relaxation rate (ΔR1)” value in the data set on PC3 tumors (n = 4) was “highest relaxation rate change in the PC3 tumors among all cases”. In [1], the “tumor differentiation: CNR/enhancement” value is on record as “over two times higher”. The “CNR increase at 10 min” value in data set [1] (PC3 tumors, 10 min post-injection, 0.1 mmol/kg i.v., n=5) is “over two-fold increase”. For the same compound, in [1] (PC3 tumors, 30 min post-injection, 0.1 mmol/kg i.v., 7T, mean±SEM, n=5), the “contrast-to-noise ratio (CNR), peak” value worked out at 23.7±1.68. Further, the “CNR increase at 30 min” value in data set [1] (PC3 tumors, 30 min post-injection, 0.1 mmol/kg i.v., n=5) is “over five-fold increase”. The signal/contrast enhancement result in data set [1] (PC3 tumors) is listed as “strong signal enhancement within first 10 minutes post-injection”; in [3] (LNCaP tumors), “significantly lower signal enhancement; also recorded: not evident in slow growing LNCaP tumors; also recorded: low enhancement”. For the same compound, the “contrast-to-noise ratio (CNR), range” value in data set [1] (PC3 tumors, 7T, n=5) is 12~25; in data set [3] (LNCaP tumors, n=5), 6~9. Moreover, the “relative Gd3+ content” value in [5] (200-min incubation in PBS with and without Cu2+, Ca2+ or Zn2+) was “No decrease in Gd^3+ content was observed”. Further, the “transmetallation / chelate stability” value in data set [5] (24 hours incubation with Cu2+, Ca2+ and Zn2+ in PBS, pH = 7.4) is “high chelate stability, comparable to its clinical analog ProHance, with no evident transmetallation”. Besides, in [5] (summary statement, Fig. 2), the “chelation stability in vitro” value is “high chelate stability against transmetallation; also recorded: same high in vitro and in vivo chelation stability”. In data set [6] (0.1 mmol-Gd/kg tail vein, ZD2-Gd(HP-DO3A) n = 4, ProHance n = 3), the “tissue retention / accumulation” value is reported as “minimal tissue accumulation; also recorded: same low tissue retention as ProHance; also recorded: No significant difference was seen between the two groups; also recorded: minimal body accumulation”. Further, in data set [6], the “Gd3+ concentration in most organs, including brain, heart, skin” value is listed as “below the detection limit of ICP-OES in most of the organs”. Moreover, in [7] (summary statement, Fig. 7), the “chelation stability in vivo” value was “same high in vitro and in vivo chelation stability”. The renal clearance result in data set [7] (urine, 24 hours post-injection) was “rapid clearance through renal filtration”. Further, in [7] (within 24 hours post-injection, 0.1 mmol-Gd/kg tail vein, ICP-OES), the “injected dose excreted in urine” value is on record as “over 95%”. Also, the “T1 relaxivity (r1)” value in data set [8] came to 3.7 mM⁻¹ s⁻¹. In [2], this compound gave a r1 relaxivity of 4.12 mM⁻¹ s⁻¹. In addition, the CNR increase in [3] (LNCaP tumors, first 30 min after 0.1 mmol/kg i.v., n=5) is 10~60%. Also, the “CNR in LNCaP relative to PC3 tumors” value in data set [3] (LNCaP vs PC3, P < 0.01 for 10 and 20 min, P < 0.001 for 30 min post-injection) was “more than two times lower”. The “weak binding site in SPR Scatchard plot” value at EDB protein was “weak binding site”. Further, in data set [4], the “contrast enhancement in other organs and normal tissues” value is reported as “did not produce significant contrast enhancement”. The “Gd3+ concentration in tumors (ICP-OES)” value with PC3 and LNCaP tumors is “significantly higher concentration in the PC3 tumors than in the LNCaP tumors and that of ProHance in both the tumors”.
For “Cys-Arg-Glu-Lys-Ala [CREKA-Gd(HP-DO3A), reference compound]”, the “tumor differentiation: CNR/enhancement” value in data set [1] was “no significant difference”. Besides, the signal/contrast enhancement result in data set [1] (PC3 tumors) and in data set [3] (LNCaP tumors) was “significant contrast enhancement in the periphery” throughout.
Consider TVRTSAD [ZD2], for which the “reduction of PC3 tumor enhancement by competition” value in data set [1] (co-injection of excess free ZD2 peptide 0.5 mmol/kg with ZD2-Gd(HP-DO3A) 0.1 mmol/kg, PC3 tumors, n=3) was “significantly reduced signal enhancement and CNR; also recorded: blocked the binding of the targeted agent and reduced tumor enhancement in the PC3 tumors”. For the same compound, the “binding in non-cancerous tissue” value with non-cancerous tissue was “non-binding”. The “binding to low-grade tumor” value in the data set with low-grade tumor is on record as “low binding”. Besides, the “colocalization with EDB-FN” value in [9] is recorded as “colocalize with the EDB-FN fibril network”. Moreover, the “binding to high-grade human prostate tumor” value in data set [10] is reported as “strong specific binding”.
